Shown are actives, neighbours in structure and some others; about 2.5% of the full set was active somewhere.
PRMT1 FP inh: PRMT1 (human) inhibition, primary screen; Q99873; recombinant PRMT1, activity-based probe fluorescence polarization; inhibition, % at 2.79 µM; 370,000 compounds, 1.3% hits; AID 652257;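 active = inhibition above about 21% made by adding two undisclosed values, limit read from the data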
GSTO1 inh: GSTO1 inhibition, counter-screen for RBBP9 inhibitors; P78417; 300,000 compounds, 1.1% hits; inhibition, % at 5.96 µM; recombinant GSTO1, activity-based probe fluorescence polarization;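 active = inhibition above the campaign mean inhibition plus 3 SD, cut at about 35% in these data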
eLon inh: inhibitors of E. coli Lon protease. P0A9M0. purified E. coli Lon protease, fluorescence polarization. inhibition, % at 7.94 µM. 360,000 compounds, 0.42% hits. AID 602123; in the data active = inhibition above about 13%, passing the limit was not always enough
PAD4 inh: blocks human protein arginine deiminase 4 | Q9UM07 | recombinant PAD4, RCA probe fluorescence polarization | inhibition, % at 6.36 µM | 330,000 compounds, 0.41% hits;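 active = percent inhibition above a cutoff equal to the mean of all tested compounds plus 3 SD, cut at about 15% in these data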
TDP2 absorb: TDP2 (human) inhibition, absorbance primary screen. O95551. recombinant TDP2, T5PNP hydrolysis, p-nitrophenol absorbance 415 nm. inhibition, % at 12.8 µM. 370,000 compounds, 0.34% hits. AID 720702;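 active = inhibition above the mean of all tested compounds plus 3 SD, set per campaign, cut at about 25% in these data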
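Material: recombinant human TDP2; quantity: TDP2 enzyme at 120 nM final; medium: Tris-HCl pH 7.5 with MgCl2; compound: single concentration, 12.8 µM nominal, with 1% DMSO; incubation: 2 h enzyme incubation at 37 °C; signal: epi absorbance; measure: percent inhibition; benchmarks: high control without enzyme, low control DMSO plus TDP2; repeats: singlicate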
Hits are given with their value.

Screening O=C(CSc1c2c(nc3cc(Cl)ccc13)CCCC2)NCc1ccco1 returned PRMT1 FP inh 23, GSTO1 inh inactive, eLon inh inactive, PAD4 inh inactive and TDP2 absorb inactive.
Screening Cc1cccc(/C=C/C(=O)c2cc(Br)ccc(=O)c2O)c1 returned PRMT1 FP inh 37, GSTO1 inh 35, eLon inh inactive, PAD4 inh inactive and TDP2 absorb inactive.
`COc1ccc(C2C(C(=O)N3CCC(C)CC3)CC(=O)N2c2ccc(OC)cc2)cc1` (stereo unspecified) gave PRMT1 FP inh inactive and TDP2 absorb inactive.
COc1ccc(S[C@]2(C(=O)N3CCN(c4ncccn4)CC3)CC(=O)N(c3ccc(C#N)cc3)[C@@H]2c2ccc(OC)cc2)cc1 was read as PRMT1 FP inh inactive and TDP2 absorb inactive.
`O=C(CCc1ccccc1)N[C@H]1[C@@H](OC(=O)c2ccc([N+](=O)[O-])cc2)CCC[C@]12C(=O)N(Cc1ccccc1)c1ccccc12` gave PRMT1 FP inh inactive and TDP2 absorb inactive.
Screening CC(C)N(C)NC(=S)Nc1ccccc1 returned PRMT1 FP inh inactive, GSTO1 inh inactive, eLon inh inactive, PAD4 inh inactive and TDP2 absorb inactive.
For O=C(NCc1ccco1)[C@@H]1CSC2c3ccccc3C(=O)N21 (stereo partly specified) the results were PRMT1 FP inh 21, GSTO1 inh inactive, eLon inh inactive, PAD4 inh inactive and TDP2 absorb inactive.
Screening COC1=C(Nc2ccccc2)C(=O)c2ccccc2C1=O returned PRMT1 FP inh inactive, GSTO1 inh 49, eLon inh inactive, PAD4 inh inactive and TDP2 absorb inactive.
`O=C(COC(=O)c1ccc([N+](=O)[O-])s1)Nc1ccc(Cl)cn1` gave PRMT1 FP inh inactive, GSTO1 inh inactive, eLon inh inactive, PAD4 inh inactive and TDP2 absorb inactive.
`O=C(NNc1nc(-c2ccc(Cl)cc2)cs1)c1ccco1` gave PRMT1 FP inh inactive, GSTO1 inh inactive, eLon inh inactive, PAD4 inh inactive and TDP2 absorb inactive.
CC1(C)CC(=O)C2=C(C1)OC(N)=C(C#N)C2C#Cc1ccccc1 (stereo unspecified) was read as PRMT1 FP inh inactive, GSTO1 inh 35, eLon inh inactive, PAD4 inh inactive and TDP2 absorb inactive.
`CCCSc1cc(NCCOC(=O)CCC)c([N+](=O)[O-])c2nonc12` gave PRMT1 FP inh inactive, GSTO1 inh inactive, eLon inh inactive, PAD4 inh inactive and TDP2 absorb inactive.
For CCOc1ccc(NC(=O)C(c2ccccn2)N(C(=O)CCl)c2ccc(OC)cc2)cc1 (stereo unspecified) the results were PRMT1 FP inh inactive, GSTO1 inh 36, eLon inh inactive, PAD4 inh inactive and TDP2 absorb inactive.
`CCOC(=O)C1Nc2ccccc2C2C(O)C(O)CC12` (stereo unspecified) gave PRMT1 FP inh 27, GSTO1 inh inactive, eLon inh inactive, PAD4 inh inactive and TDP2 absorb inactive.
`CCn1c(=O)n2n(c1=O)[C@]1(C=C(C)C2)CN(Cc2ccc(OC)cc2OC)C(NC(=O)c2ccccc2)=N1` gave PRMT1 FP inh inactive and TDP2 absorb inactive.
For O=C(CSC1CS(=O)(=O)c2cc([N+](=O)[O-])ccc21)NNC(=O)c1ccc(Cl)cc1 (stereo unspecified) the results were PRMT1 FP inh 23, GSTO1 inh inactive, eLon inh inactive, PAD4 inh inactive and TDP2 absorb inactive.
`O=C(O)c1cccc2c1C(=O)c1ccccc1-2` gave PRMT1 FP inh inactive, GSTO1 inh inactive, eLon inh inactive, PAD4 inh inactive and TDP2 absorb inactive.
`CC(=O)Nc1ccc(-c2csc(N/N=C(/C)c3ccccc3)n2)cc1` gave PRMT1 FP inh inactive, GSTO1 inh inactive, eLon inh inactive, PAD4 inh inactive and TDP2 absorb inactive.
`CC(=O)c1cnc(-c2ccccn2)s1` gave PRMT1 FP inh 22, GSTO1 inh inactive, eLon inh inactive, PAD4 inh inactive and TDP2 absorb inactive.
Screening C[C@@H]1COc2cc(N3CCCCC3)ccc2S(=O)(=O)N1 returned PRMT1 FP inh inactive and TDP2 absorb inactive.
For CCCN(C)C1CN(Cc2cn(CCCOC)nn2)S(=O)(=O)C1 (stereo unspecified) the results were PRMT1 FP inh 22.6, eLon inh inactive and TDP2 absorb inactive.
Cc1ccc(NC(=O)/C=C\C(=O)NCC(=O)O)cc1 was read as PRMT1 FP inh 24, GSTO1 inh inactive, eLon inh inactive, PAD4 inh inactive and TDP2 absorb inactive.
Screening Cc1cc(S(=O)(=O)c2ccc([N+](=O)[O-])cn2)ccc1Br returned PRMT1 FP inh inactive, GSTO1 inh inactive, eLon inh inactive, PAD4 inh inactive and TDP2 absorb inactive.
`CN(C(=O)CNC(=O)c1ccccc1OCC(=O)Nc1ccc(Br)cc1)c1ccccc1` gave PRMT1 FP inh inactive and TDP2 absorb inactive.
Cc1ccc(S(=O)(=O)N[C@H](C(=O)Oc2ccc3c(C(F)(F)F)cc(=O)oc3c2)c2ccccc2)cc1 was read as GSTO1 inh inactive, eLon inh 20 and PAD4 inh inactive.
`CS(=O)(=O)N1CCC[C@]2(CC[C@H](CCC#N)O2)C1` gave PRMT1 FP inh inactive and TDP2 absorb inactive.
Screening ClCc1nnc(-c2ccccc2)o1 returned PRMT1 FP inh inactive, GSTO1 inh 102, eLon inh inactive, PAD4 inh inactive and TDP2 absorb inactive.
Screening Cc1ccc(O)c(N=Cc2cc(Cc3ccccc3)cc([N+](=O)[O-])c2O)c1 returned PRMT1 FP inh inactive, eLon inh inactive and TDP2 absorb inactive.
Screening CC(C)(C)c1ccc(NC(=O)COC(=O)c2ccc([N+](=O)[O-])s2)cc1 returned PRMT1 FP inh inactive, GSTO1 inh 40, eLon inh inactive, PAD4 inh inactive and TDP2 absorb inactive.
For COCCCn1c(=NC(C)=O)c(C#N)cc2c(=O)n3cccc(C)c3nc21 the results were PRMT1 FP inh inactive, GSTO1 inh inactive, eLon inh inactive, PAD4 inh inactive and TDP2 absorb inactive.
COc1cccc(CNS(=O)(=O)c2cc(Br)ccc2Br)c1 was read as PRMT1 FP inh inactive, eLon inh inactive and TDP2 absorb inactive.
For O=C(NC1CCCCN(Cc2cccc(Cl)c2)C1=O)c1ccc(-c2ccccc2)cc1 (stereo unspecified) the results were PRMT1 FP inh inactive and TDP2 absorb inactive.
Screening COc1ccc(-c2nnc(SCC(=O)Nc3ccc(S(=O)(=O)Nc4cc(C)nc(C)n4)cc3)n2-c2ccc(OC)cc2)cc1 returned PRMT1 FP inh inactive and TDP2 absorb inactive.
Screening Cc1ccc(-n2c(SCC(=O)c3ccc(F)cc3)nnc2-c2cccnc2)cc1 returned PRMT1 FP inh inactive and TDP2 absorb inactive.
Screening COC(=O)c1[nH]c2ccccc2c1NC(=O)CN1CCN(C(=O)c2ccco2)CC1 returned PRMT1 FP inh inactive, GSTO1 inh 36, eLon inh inactive, PAD4 inh inactive and TDP2 absorb inactive.
Screening CCN1CCc2nc(NC(=O)c3ccccc3)sc2C1 returned PRMT1 FP inh inactive, GSTO1 inh inactive, eLon inh inactive, PAD4 inh inactive and TDP2 absorb inactive.

From PubChem
